Measurements: PMC3556220 (Biochimica et biophysica acta, 2012)

What was measured:
BON cells [1] = experiment: MTT assay of BON cell growth; assay type: cell-based, human; conditions: for stimulation of BON cell growth, MTT assay: 24 h incubation, serum-free medium, read at 595 nm, mean of 6 experiments
Outline: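 BON cells (5 × 10^3/well) were grown 24 h in DMEM/F12K + 10% FBS, washed with PBS, then exposed 24 h to peptides/hormones in serum-free DMEM/F12K, with or without EGFR inhibitor at 1 μM. MTT (1.2 mM final) was present for the last 3 h. Formazan was dissolved in 0.04 N HCl/isopropanol for 5 min at RT and absorbance read at 595 nm. Mean ± SEM, 6 experiments.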

KRJ-I cells = conditions: cited from earlier work
[2] = tested on: EGFR (Y^1068 phosphorylation); experiment: Western blot of EGFR Tyr^1068 phosphorylation in BON cells; assay type: cell-based, human; conditions: for stimulation of Y^1068 EGFR phosphorylation: Western blot, densitometry; for inhibition of NT-stimulated EGFR Y^1068 phosphorylation by antioxidant: NAC or Tiron pre-treatment (one range for both); for inhibition of Bn-analogue-stimulated EGFR Y^1068 phosphorylation by antioxidant: NAC or Tiron pre-treatment
Outline: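 BON cells were stimulated with EGF 16 nM or peptides 1 µM for 30 min or over time courses; inhibitor sets used 1 h stimulation. Lysis was in pH 7.5 Triton/deoxycholate buffer with orthovanadate. Equal protein ran on 4–20% SDS-PAGE onto nitrocellulose. Probes: anti-phospho-EGFR Tyr1068 (1:1000, overnight 4 °C), tubulin loading control, HRP secondary, chemiluminescence on film, band densitometry. Mean ± SEM, 3–4 experiments.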

BON cells [3] = experiment: [^3H]-Thymidine uptake, BON cell growth; assay type: cell-based, human; conditions: 24 h incubation, serum-free medium, mean of 6 experiments
Outline: (§1)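 Plating: BON 1.5 × 10^5/well in DMEM/F12K; QGP-1 4 × 10^4/well in RPMI; both with 10% FBS. After 24 h, cells were serum-starved 24 h, then exposed 24 h to peptides/hormones with or without EGFR inhibitor at 1 µM. [3H]-thymidine was present for the final 6 h. Cells were washed in ice-cold PBS, precipitated in 5% TCA (30 min, 4 °C), dissolved in 0.5 N NaOH/0.5% SDS and scintillation-counted. Mean ± SEM, 6 experiments.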

QGP-1 cells = experiment: [^3H]-Thymidine uptake, QGP-1 cell growth; assay type: cell-based, human; conditions: n = 6; for stimulation of cell growth, [^3H]-Thymidine incorporation: 24 h, serum-free medium, EGFR-dependent
Outline: as §1

prostate cancer cells = conditions: cited from earlier work
[4] = tested on: pancreatic adenocarcinoma cells; conditions: cited from earlier work
[5] = tested on: rat insulinoma cell lines; conditions: cited from earlier work
BON cells [6] = conditions: cited from earlier work; for induction of apoptosis: BON cells
non-endocrine tumors = conditions: cited from earlier work
NCH720 cells = conditions: broncho-pulmonary NET cell line; cited from earlier work
[7] = tested on: non-small-cancer lung cells / lung cancer; conditions: cited from earlier work
HNSCC = conditions: cited from earlier work; for cell proliferation: HNSCC
BON cells [8] = experiment: BON cell growth, galanin and CCK/gastrin; assay type: cell-based, human; conditions: data not shown
Outline: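 BON cells are grown in DMEM/F12K with 10% FBS, then washed and serum-starved, and test compound is added for 24 h. For the MTT read-out, 5×10^3 cells/well get 1.2 mM MTT (final) for the last 3 h, are lysed in 0.04N HCl/isopropanol, and are read at 595 nm. For thymidine uptake, 1.5×10^5 cells/well are starved 24 h and pulsed with [3H]-thymidine for the final 6 h. Samples are TCA-precipitated, solubilised in NaOH/SDS, and scintillation-counted.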

[9] = tested on: progressive metastatic NETs; conditions: phase II trial, patients with progressive metastatic NETs; cited from earlier work

TGFα: TGFα, BioVision
stimulation of BON cell growth, MTT assay (BON cells [1]): 40% | growth of KRJ-I cells (KRJ-I cells): increase cell growth | stimulation of Y^1068 EGFR phosphorylation ([2]; 3.6 nM, 30 min, n = 4): significantly stimulated | growth stimulated, [^3H]-Thymidine assessment (BON cells [3]): 42% | stimulation of cell growth, [^3H]-Thymidine incorporation (QGP-1 cells): stimulated cell growth

TGFβ
growth of KRJ-I cells (KRJ-I cells): increase cell growth

neurotensin [NT]
cell growth (prostate cancer cells): stimulate cell growth | stimulation of Y^1068 EGFR phosphorylation ([2]; 1 μM, 30 min, n = 4): significantly stimulated | maximal increase of EGFR Y^1068 phosphorylation, dose-response ([2]; 1 μM, n = 4): 2.6 fold | peak time of Y^1068 EGFR tyrosine phosphorylation ([2]; Bn-analogue or NT): 60 min | cell growth [4]: stimulate cell growth | stimulation of cell growth, [^3H]-Thymidine incorporation (QGP-1 cells): stimulated cell growth

Nc1ncnc2c1cnn2-c1ccccc1 [PP3]
reduction of Bn-analogue-stimulated Y^1068 EGFR phosphorylation ([2]; inhibitor 10 μM, Bn-analogue 1 μM, 1 h, n = 4): but not PP3, an inactive PP2 analogue | reduction of NT-stimulated Y^1068 EGFR phosphorylation ([2]; inhibitor 10 μM, NT 1 μM, 1 h, n = 4): but not PP3, an inactive PP2 analogue

epiregulin: epiregulin, an EGFR ligand
cell growth [5]: stimulates cell growth

COc1cc2ncnc(Nc3cccc(Cl)c3)c2cc1OC [AG1478]
inhibition of growth stimulated by each GI hormone, EGF or TGFα, MTT assay (BON cells [1]; BON cells, AG1478 1 μM pre-treatment, 24 h, n = 6): completely inhibited | induction of apoptosis (BON cells [6]): induces apoptosis | BON cell basal proliferation (BON cells [6]): completely blocks BON cell basal proliferation | inhibition of Bn-analogue-stimulated Y^1068 EGFR phosphorylation ([2]; AG1478 1 μM, stimulant Bn-analogue, 30 min, n = 4): inhibited completely | inhibition of EGF-stimulated Y^1068 EGFR phosphorylation ([2]; AG1478 1 μM, stimulant EGF, 30 min, n = 4): 88% | inhibition of NT-stimulated Y^1068 EGFR phosphorylation ([2]; AG1478 1 μM, stimulant NT, 30 min, n = 4): inhibited completely | inhibition of cell growth stimulated by various GI hormones/neurotransmitters (non-endocrine tumors): able to inhibit cell growth | inhibition of the increase of cell growth induced by the GI hormones (QGP-1 cells; AG1478 1 μM pre-treatment, [^3H]-Thymidine uptake): blocked the increase of cell growth

NCCc1c[nH]c2ccc(O)cc12 [serotonin]
cell proliferation of KRJ-I (KRJ-I cells): stimulates cell proliferation | cell proliferation (NCH720 cells): stimulates cell proliferation

[DTyr^6, β Ala^11, Phe^13, Nle^14]Bn (6–14) [Bn-analogue]
stimulation of Y^1068 EGFR phosphorylation ([2]; 1 μM, 30 min, n = 4): significantly stimulated | maximal increase of EGFR Y^1068 phosphorylation, dose-response ([2]; 1 μM, n = 4): 2.4 fold | peak time of Y^1068 EGFR tyrosine phosphorylation ([2]; Bn-analogue or NT): 60 min | increase of EGFR phosphorylation at 62 min ([2]; time course, 1 μM, 62 min (NT data not shown), n = 4): 3.4 fold | stimulation of cell growth, [^3H]-Thymidine incorporation (QGP-1 cells): stimulated cell growth

COc1cc2ncnc(Nc3cccc(Br)c3)c2cc1OC [PD153035]
inhibition of cell growth stimulated by various GI hormones/neurotransmitters (non-endocrine tumors): able to inhibit cell growth

CNC(=O)[C@H](Cc1c[nH]c2ccccc12)NC(=O)[C@@H](CC(=O)NO)CC(C)C [GM 6001]
reduction of Bn-analogue-stimulated EGFR Y^1068 phosphorylation by MMP inhibitor ([2]; GM 6001 pre-treatment, Bn-analogue 1 μM, 1 h, n = 3): 75% | reduction of NT-stimulated EGFR Y^1068 phosphorylation by MMP inhibitor ([2]; GM 6001 pre-treatment, NT 1 μM, 1 h, n = 3): 60%

bombesin
cell proliferation [7]: stimulate cell proliferation | cell proliferation (HNSCC): stimulate cell proliferation

EGF: Human EGF (Recombinant, E. coli)
stimulation of BON cell growth, MTT assay (BON cells [1]): 30% | growth of BON cells (BON cells [6]): can stimulate growth of both KRJ-I cells and BON cells | stimulation of BON cell proliferation (previous studies) (BON cells [6]; previous studies): stimulates cell proliferation | growth of KRJ-I cells (KRJ-I cells): can stimulate growth of both KRJ-I cells and BON cells | stimulation of Y^1068 EGFR phosphorylation ([2]; 16 nM, 30 min, n = 4): significantly stimulated | peak time of Y^1068 EGFR tyrosine phosphorylation ([2]; EGF): 2 min | t1/2 of Y^1068 EGFR phosphorylation ([2]; EGF 16 nM, n = 4): 3 min | growth stimulated, [^3H]-Thymidine assessment (BON cells [3]): 32% | stimulation of cell growth, [^3H]-Thymidine incorporation (QGP-1 cells): able to stimulate BON cell growth, as well as in QGP-1 cells

O=S(=O)(O)c1cc(O)c(O)c(S(=O)(=O)O)c1 [Tiron]
inhibition of NT-stimulated EGFR Y^1068 phosphorylation by antioxidant ([2]; NT 1 μM, 1 h, n = 3): 37–45% | inhibition of Bn-analogue-stimulated EGFR Y^1068 phosphorylation by antioxidant ([2]; Bn-analogue 1 μM, 1 h, n = 3): 85%

CC(=O)N[C@@H](CS)C(=O)O [N-acetylcysteine]
inhibition of NT-stimulated EGFR Y^1068 phosphorylation by antioxidant ([2]; NT 1 μM, 1 h, n = 3): 37–45% | inhibition of Bn-analogue-stimulated EGFR Y^1068 phosphorylation by antioxidant ([2]; Bn-analogue 1 μM, 1 h, n = 3): 85%

CN(C)CCCn1cc(C2=C(c3c[nH]c4ccccc34)C(=O)NC2=O)c2ccccc21 [GF 109203X]
inhibition of NT-stimulated EGFR Y^1068 phosphorylation by PKC inhibitor ([2]; GF 109203X pre-treatment, NT 1 μM, 1 h, n = 3): 77%

bradykinin (RPPGFSPFR; Bradykinin; UniProt P01042 381-389, looked up)
stimulation of Y^1068 EGFR phosphorylation ([2]; 1 μM, 30 min, n = 4): significantly stimulated | growth of HNSCC (HNSCC; through its B2 receptor): stimulates growth of HNSCC | stimulation of cell growth, [^3H]-Thymidine incorporation (QGP-1 cells): able to stimulate BON cell growth, as well as in QGP-1 cells

galanin (GWTLNSAGYLLGPHAVGNHRSFSDKNGLTS; Galanin; UniProt P22466 33-62, looked up)
effect on cell growth (BON cells [8]): did not exert any effect on cell growth

NMB: stimulates cell proliferation in non-small-cancer lung cells
cell proliferation [7]: stimulate cell proliferation | cell proliferation (HNSCC): stimulate cell proliferation

COc1cc2ncnc(Nc3ccc(F)c(Cl)c3)c2cc1OCCCN1CCOCC1 [Gefitinib]
tumor stabilization [9]: stabilization of the tumors | induction of apoptosis (BON cells [6]): induces apoptosis | BON cell basal proliferation (BON cells [6]): completely blocks BON cell basal proliferation
